The source made the active and inactive calls. The calls are words filed in the database; no cut-off is given here.
Columns and labels:
RAW264.7 [1] = assay: Anti-inflammatory activity in mouse RAW264.7 cells assessed as inhibition of LPS-induced IL6 production at 10 mM pre-incubated for 10 mins before LPS stimulation for 24 hrs by ELISA method; assay type: functional, cell-based; conditions: in the assay text read “pre-incubated for 30 mins” for “pre-incubated for 10 mins”
Outline: (§1)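 RAW 264.7 macrophages pretreated with compound for 30 min, then stimulated with LPS for 24 h. TNF-α and IL-6 in culture medium measured by ELISA and normalized to total protein. Expressed as percent of LPS group; mean ± SEM of 3 independent experiments.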

RAW264.7 [2] = assay: Anti-inflammatory activity in mouse RAW264.7 cells assessed as inhibition of LPS-induced TNFalpha production at 10 mM pre-incubated for 10 mins before LPS stimulation for 24 hrs by ELISA method; assay type: functional, cell-based; conditions: in the assay text read “pre-incubated for 30 mins” for “pre-incubated for 10 mins”; outline: as §1
RAW264.7 [3] = assay: Anti-inflammatory activity in mouse RAW264.7 cells assessed as inhibition of LPS-induced IL6 production pre-incubated for 30 mins before LPS stimulation for 24 hrs by ELISA method
[4] = Toxicity against human HL7702 cells assessed as reduction in cell survival at 10 uM incubated for 24 hrs by MTT assay; assay type: cell-based; conditions: l02, 24 h
Outline: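 HL-7702 normal hepatic cells treated at 10 µM for 24 h. Viability measured by MTT.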

RAW264.7 [5] = assay: Anti-inflammatory activity in mouse RAW264.7 cells assessed as inhibition of LPS-induced IL6 production pre-incubated for 10 mins before LPS stimulation for 24 hrs by ELISA method; assay type: functional, cell-based; conditions: in the assay text read “pre-incubated for 30 mins” for “pre-incubated for 10 mins”
Outline: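 RAW 264.7 macrophages pretreated for 30 min at 1, 2.5, 5 and 10 µM, then given LPS (0.5 µg/mL) for 24 h. IL-6 in medium measured by ELISA, normalized to total protein, and expressed as percent of LPS. Concentration-response used for IC50; 3 independent experiments.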

BEAS-2B [6] = assay: Anti-inflammatory activity in human BEAS2B cells assessed as LPS-induced TNFalpha mRNA expression incubated for 6 hrs by RT-qPCR method; assay type: functional, cell-based
Outline: (§2)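 Beas-2B cells exposed to LPS (1.0 µg/mL) for 6 h, with or without compound. IL-1β, IL-6, IL-33 and TNF-α mRNA quantified by RT-qPCR. Results expressed as percent of LPS control.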

Mus musculus [7] = assay: Anti-inflammatory activity in C57BL/6 mouse model of LPS-induced acute lung injury assessed as reduction in protein level in bronchoalveolar lavage fluid at 20 mg/kg for 1 week dosed before LPS instillation for 6 hrs by BCA protein assay; assay type: functional, organism-based
Outline: (§3)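 ALI model in mice: one-week pretreatment at 20 mg/kg, then intratracheal LPS instillation (5 mg/kg). After 6 h, animals anaesthetized and killed. Lung wet/dry weight ratio determined. Total cell count and total protein concentration measured in bronchoalveolar lavage fluid.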

Mus musculus [8] = assay: Anti-inflammatory activity in C57BL/6 mouse model of LPS-induced acute lung injury assessed as reduction in lung wet/dryweight ratio at 20 mg/kg for 1 week dosed before LPS instillation for 6 hrs; assay type: functional, organism-based; outline: as §3
Mus musculus [9] = assay: Anti-inflammatory activity in C57BL/6 mouse model of LPS-induced acute lung injury assessed as reduction in TNFalpha level in bronchoalveolar lavage fluid at 20 mg/kg for 1 week dosed before LPS instillation for 6 hrs; assay type: functional, organism-based
Outline: (§4)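 LPS-induced ALI in mice. Pretreatment at 20 mg/kg for one week, then intratracheal LPS (5 mg/kg). Animals killed 6 h later. BALF and serum collected and TNF-α measured in each.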

Mus musculus [10] = organism: Mus musculus; assay: Anti-inflammatory activity in C57BL/6 mouse model of LPS-induced acute lung injury assessed as reduction in lung airspace inflammation […] by hematoxylin and eosin staining method; assay type: functional, organism-based
Outline: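 Lung tissue taken 6 h after tracheal LPS instillation (5 mg/kg) in mice given or not given treatment. Sections stained with hematoxylin and eosin and examined by light microscopy for inflammatory cell infiltration, interstitial edema and alveolar septal thickening.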

BEAS-2B [11] = assay: Anti-inflammatory activity in human BEAS2B cells assessed as LPS-induced IL33 mRNA expression incubated for 6 hrs by RT-qPCR method; assay type: functional, cell-based; outline: as §2
BEAS-2B [12] = assay: Anti-inflammatory activity in human BEAS2B cells assessed as LPS-induced IL6 mRNA expression incubated for 6 hrs by RT-qPCR method; assay type: functional, cell-based; outline: as §2
Mus musculus [13] = assay: Anti-inflammatory activity in C57BL/6 mouse model of LPS-induced acute lung injury assessed as reduction in serum TNFalpha level at 20 mg/kg for 1 week dosed before LPS instillation for 6 hrs; assay type: functional, organism-based; outline: as §4
BEAS-2B [14] = assay: Anti-inflammatory activity in human BEAS2B cells assessed as LPS-induced IL-1beta mRNA expression incubated for 6 hrs by RT-qPCR method; assay type: functional, cell-based; outline: as §2
Mus musculus [15] = assay: Anti-inflammatory activity in C57BL/6 mouse model of LPS-induced acute lung injury assessed as reduction in lung CD68-stained macrophages level at 20 mg/kg for 1 week dosed before LPS instillation for 6 hrs by immunohistochemistry method; assay type: functional, organism-based
Outline: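 Lung sections from mice killed 6 h after intratracheal LPS, with or without pretreatment. Macrophages detected by immunohistochemistry for the marker CD68.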

Mus musculus [16] = assay: Anti-inflammatory activity in C57BL/6 mouse model of LPS-induced acute lung injury assessed as reduction in total cel count at 20 mg/kg for 1 week dosed before LPS instillation for 6 hrs; assay type: functional, organism-based; outline: as §3

| Compound | inhibition (RAW264.7 [1]) | inhibition (RAW264.7 [2]) | further results |
| --- | --- | --- | --- |
| COc1ccc(C(=O)/C=C/c2ccc(Br)cc2)cc1/N=C/c1cccc(OC)c1O | Active | Active |  |
| COc1ccc(C(=O)/C=C/c2cc(OC)c(OC)c(OC)c2)cc1/N=C/c1ccccc1O | Active |  | IC50 (RAW264.7 [3]): 3.6 µM; Activity [4]: Non-toxic; inhibition (RAW264.7 [5]): Dose-dependent effect |
| COc1ccc(C(=O)/C=C/c2ccccc2Br)cc1/N=C/c1cccc(OC)c1O | Active | Active |  |
| COc1ccc(C(=O)/C=C/c2cc(OC)c(OC)c(OC)c2)cc1/N=C/c1ccc(O)c(Br)c1 | Active | Active | IC50 (RAW264.7 [3]): 3.6 µM; Activity [4]: Non-toxic; inhibition (RAW264.7 [5]): Dose-dependent effect |
| COc1ccc(C(=O)/C=C/c2cc(OC)c(OC)c(OC)c2)cc1/N=C/c1ccccc1Br | Active | Active | IC50 (RAW264.7 [3]): 4.8 µM; Activity [4]: Non-toxic; inhibition (RAW264.7 [5]): Dose-dependent effect |
| COc1ccc(C(=O)/C=C/c2cc(OC)c(OC)c(OC)c2)cc1/N=C/c1ccc(O)cc1O | Active |  |  |
| COc1ccc(C(=O)/C=C/c2cccc(Br)c2)cc1/N=C/c1cccc(OC)c1O | Active | Active |  |
| COc1ccc(C(=O)/C=C/c2cc(OC)c(OC)c(OC)c2)cc1/N=C/c1ccc(Cl)cc1Cl | Active |  |  |
| COc1ccc(C(=O)/C=C/c2ccc(OC)c(OC)c2)cc1/N=C/c1cccc(OC)c1O | Active |  |  |
| COc1ccc(C(=O)/C=C/c2ccc(C(F)(F)F)cc2)cc1/N=C/c1cccc(OC)c1O | Active | Active |  |
| COc1ccc(C(=O)/C=C/c2ccccc2C(F)(F)F)cc1/N=C/c1cccc(OC)c1O | Active | Active |  |
| COc1cc(OC)c(/C=C/C(=O)c2ccc(OC)c(/N=C/c3cccc(OC)c3O)c2)c(OC)c1 | Active |  |  |
| COc1ccc(C(=O)/C=C/c2cc(OC)c(OC)c(OC)c2)cc1/N=C/c1cccc(O)c1O | Active | Active | inhibition (BEAS-2B [6]): Active; inhibition (Mus musculus [7]): Active; IC50 (RAW264.7 [3]): 1.8 µM; inhibition (Mus musculus [8]): Active; inhibition (Mus musculus [9]): Active; inhibition (Mus musculus [10]): Active; inhibition (BEAS-2B [11]): Active; inhibition (BEAS-2B [12]): Active; inhibition (Mus musculus [13]): Active; inhibition (BEAS-2B [14]): Active; Activity [4]: Non-toxic; inhibition (Mus musculus [15]): Active; inhibition (RAW264.7 [5]): Dose-dependent effect; inhibition (Mus musculus [16]): Active |
| Oc1ccc(/C=C/c2cc(O)cc(O)c2)cc1 | Active | Active | inhibition (Mus musculus [13]): Active; inhibition (Mus musculus [15]): Active |
| COc1ccc(Br)c(/C=N/c2cc(C(=O)/C=C/c3cc(OC)c(OC)c(OC)c3)ccc2OC)c1 | Active |  |  |
| COc1ccc(C(=O)/C=C/c2cc(OC)c(OC)c(OC)c2)cc1/N=C/c1cc2c(cc1Br)OCO2 | Active |  |  |
| CCN(CC)c1ccc(/C=N/c2cc(C(=O)/C=C/c3cc(OC)c(OC)c(OC)c3)ccc2OC)c(O)c1 | Active |  |  |
| COc1ccccc1/C=C/C(=O)c1ccc(OC)c(/N=C/c2cccc(OC)c2O)c1 | Active | Active |  |
| COc1ccc(C(=O)/C=C/c2cc(OC)c(OC)c(OC)c2)cc1/N=C/c1cccc(OC)c1O | Active | Active | Activity [4]: Non-toxic; IC50 (RAW264.7 [5]): 2.8 µM; inhibition (RAW264.7 [5]): Dose-dependent effect |
| COc1ccc(C(=O)/C=C/c2ccc3ccccc3c2)cc1/N=C/c1cccc(OC)c1O | Active |  |  |

Source: ChEMBL document CHEMBL3596136, “Design, synthesis and biological evaluation of paralleled Aza resveratrol-chalcone compounds as potential anti-inflammatory agents for the treatment of acute lung injury” (Bioorg Med Chem Lett, 2015)
